Consider 20 compounds from publication PMC10373460 (ACS Omega, 2023).

Assay [1] concerns the target α-glucosidase from S. cerevisiae E.C. 3.2.1.20 (Saccharomyces cerevisiae, UniProt P53341). As to the kind of experiment: Inhibition of α-glucosidase activity in vitro. In kind it is biochemical. To be noted: for inhibition at 10 µM: read-out: %inhibition (10 μM).
For assay [2], the target named is α-glucosidase (Saccharomyces cerevisiae, UniProt P53341). As to the kind of experiment: Enzyme kinetic study. In kind it is biochemical. To be noted: for inhibition mode: Lineweaver–Burk plots, Km increased, Vmax unaffected. The method, boiled down: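 S. cerevisiae α-glucosidase solution (0.1 U/mL) and pNPG substrate solution (1 mM) prepared in […] pH 6.9 phosphate buffer. Enzyme preincubated with test compound (DMSO stock) for 10 min at 37 °C, then substrate added for 20 min at 37 °C. Stopped with 1 M Na2CO3, read at 405 nm. Lineweaver–Burk plots at several inhibitor concentrations; Ki from secondary replot of slope versus concentration.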
Chain of α-glucosidase (P53341 whole entry): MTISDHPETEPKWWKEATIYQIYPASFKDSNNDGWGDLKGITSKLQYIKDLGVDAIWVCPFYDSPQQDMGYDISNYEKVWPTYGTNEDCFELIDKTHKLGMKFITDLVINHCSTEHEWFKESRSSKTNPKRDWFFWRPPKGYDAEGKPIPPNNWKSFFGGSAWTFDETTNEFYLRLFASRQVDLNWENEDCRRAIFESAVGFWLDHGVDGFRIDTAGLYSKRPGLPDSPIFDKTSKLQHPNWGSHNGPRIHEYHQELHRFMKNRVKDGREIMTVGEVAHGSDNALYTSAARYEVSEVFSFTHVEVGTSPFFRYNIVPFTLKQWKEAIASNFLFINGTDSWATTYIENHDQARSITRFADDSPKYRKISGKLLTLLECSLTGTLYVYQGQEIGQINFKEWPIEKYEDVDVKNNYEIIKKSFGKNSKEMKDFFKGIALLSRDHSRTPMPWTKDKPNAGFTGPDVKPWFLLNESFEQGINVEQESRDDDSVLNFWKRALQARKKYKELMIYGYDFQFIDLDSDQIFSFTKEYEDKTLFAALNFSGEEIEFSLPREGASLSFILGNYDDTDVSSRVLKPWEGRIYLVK

“Also recorded” adds a separate entry of the source.

Chain of α-glucosidase from S. cerevisiae E.C. 3.2.1.20 (P53341 whole entry): as above

`O=c1cc(O)c2ccccc2o1` [4-hydroxycoumarin]: in assay [1], the IC50 was more than 200 µM.
Turning to `O=c1oc2ccccc2c(O)c1C(c1ccccc1)c1c(O)c2ccccc2oc1=O` [Compound 1, 3,3′-(Phenylmethylene)bis(4-hydroxy-2H-chromen-2-one)], the IC50 in assay [1] was 30.8 ± 1.25 µM.
Compound `O=c1oc2ccccc2c(O)c1C(c1ccccc1Cl)c1c(O)c2ccccc2oc1=O` [Compound 2, 3,3′-((2-Chlorophenyl)methylene)bis(4-hydroxy-2H-chromen-2-one)] had an IC50 in assay [1] of 8.12 ± 0.59 µM.
As to `O=c1oc2ccccc2c(O)c1C(c1cccc(Cl)c1)c1c(O)c2ccccc2oc1=O` [Compound 3, 3,3′-((3-Chlorophenyl)methylene)bis(4-hydroxy-2H-chromen-2-one)], the IC50 in assay [1] came out at 6.06 ± 0.06 µM.
`O=c1oc2ccccc2c(O)c1C(c1ccc(Cl)cc1)c1c(O)c2ccccc2oc1=O` [Compound 4, 3,3′-((4-Chlorophenyl)methylene)bis(4-hydroxy-2H-chromen-2-one)] had an IC50 in assay [1] of 3.19 ± 0.41 µM.
In assay [1], `O=c1oc2ccccc2c(O)c1C(c1ccc(F)cc1)c1c(O)c2ccccc2oc1=O` [Compound 5, 3,3′-((4-Fluorophenyl)methylene)bis(4-hydroxy-2H-chromen-2-one)] displayed an IC50 of 12.31 ± 0.08 µM.
In assay [1], `O=c1oc2ccccc2c(O)c1C(c1ccc(Br)cc1)c1c(O)c2ccccc2oc1=O` [Compound 6, 3,3′-((4-Bromophenyl)methylene)bis(4-hydroxy-2H-chromen-2-one)] yielded an IC50 of 2.95 ± 0.05 µM.
With `O=c1oc2ccccc2c(O)c1C(c1ccc(Cl)cc1Cl)c1c(O)c2ccccc2oc1=O` [Compound 7, 3,3′-((2,4-Dichlorophenyl)methylene)bis(4-hydroxy-2H-chromen-2-one)], the IC50 in assay [1] came to 3.15 ± 0.31 µM.
In turn, `O=c1oc2ccccc2c(O)c1C(c1ccc(Cl)c(Cl)c1)c1c(O)c2ccccc2oc1=O` [Compound 8, 3,3′-((3,4-Dichlorophenyl)methylene)bis(4-hydroxy-2H-chromen-2-one)] registered an IC50 in assay [1] of 1.9 ± 0.14 µM.
In the case of `O=c1oc2ccccc2c(O)c1C(c1cccc([N+](=O)[O-])c1)c1c(O)c2ccccc2oc1=O` [Compound 9, 3,3′-((3-Nitrophenyl)methylene)bis(4-hydroxy-2H-chromen-2-one)], the IC50 in assay [1] amounted to 14.8 ± 0.32 µM.
In assay [1], `O=c1oc2ccccc2c(O)c1C(c1ccc(Br)c([N+](=O)[O-])c1)c1c(O)c2ccccc2oc1=O` [Compound 10, 3,3′-((4-Bromo-3-nitrophenyl)methylene)bis(4-hydroxy-2H-chromen-2-one)] displayed an IC50 of 3.41 ± 0.17 µM.
Same read-out and setting: with `O=c1oc2ccccc2c(O)c1C(c1ccc(F)c(Br)c1)c1c(O)c2ccccc2oc1=O` [Compound 11, 3,3′-((3-Bromo-4-fluorophenyl)methylene)bis(4-hydroxy-2H-chromen-2-one)] the figure was 2.89 ± 0.25 µM; with `O=c1oc2ccccc2c(O)c1C(c1ccc(O)c(Br)c1)c1c(O)c2ccccc2oc1=O` [Compound 12, 3,3′-((3-Bromo-4-hydroxyphenyl)methylene)bis(4-hydroxy-2H-chromen-2-one)], 4.15 ± 0.06 µM; with `COc1ccc(C(c2c(O)c3ccccc3oc2=O)c2c(O)c3ccccc3oc2=O)cc1Br` [Compound 13, 3,3′-((3-Bromo-4-methoxyphenyl)methylene)bis(4-hydroxy-2H-chromen-2-one)], 3.8 ± 0.05 µM.
As to `O=c1oc2ccccc2c(O)c1C(c1cc(Br)c(O)c(Br)c1)c1c(O)c2ccccc2oc1=O` [Compound 14, 3,3′-((3,5-Dibromo-4-hydroxyphenyl)methylene)bis(4-hydroxy-2H-chromen-2-one)], the IC50 in assay [1] was 2.38 ± 0.24 µM.
Same read-out and setting: with `COc1cc(C(c2c(O)c3ccccc3oc2=O)c2c(O)c3ccccc3oc2=O)ccc1O` [Compound 15, 3,3′-((4-Hydroxy-3-methoxyphenyl)methylene)bis(4-hydroxy-2H-chromen-2-one)] the figure was 15.2 ± 0.45 µM; with `COc1cc(C(c2c(O)c3ccccc3oc2=O)c2c(O)c3ccccc3oc2=O)cc(Br)c1O` [Compound 16, 3,3′-((3-Bromo-4-hydroxy-5-methoxyphenyl)methylene)bis(4-hydroxy-2H-chromen-2-one)], 5.1 ± 0.18 µM.
As for `COc1c(Br)cc(C(c2c(O)c3ccccc3oc2=O)c2c(O)c3ccccc3oc2=O)cc1Br` [Compound 17, 3,3′-((3,5-Dibromo-4-methoxyphenyl)methylene)bis(4-hydroxy-2H-chromen-2-one)], the inhibition at 10 µM in assay [1] came to 99.77 ± 0.49%. Also, in assay [2], the Ki was found to be 4.81 µM.
Regarding `CCCCOc1c(Br)cc(C(c2c(O)c3ccccc3oc2=O)c2c(O)c3ccccc3oc2=O)cc1Br` [Compound 18, 3,3′-((3,5-Dibromo-4-butoxyphenyl)methylene)bis(4-hydroxy-2H-chromen-2-one)], the inhibition at 10 µM in assay [1] is 99.67 ± 0.42%. In assay [2], the Ki stood at 3.93 µM and the inhibition mode result is reported as “competitive inhibition; also recorded: competitive binding mode”.
On to `CCCCCCCCOc1c(Br)cc(C(c2c(O)c3ccccc3oc2=O)c2c(O)c3ccccc3oc2=O)cc1Br` [Compound 19, 3,3′-((3,5-Dibromo-4-(octyloxy)phenyl)methylene)bis(4-hydroxy-2H-chromen-2-one)], for which the inhibition at 10 µM in assay [1] was 98.95 ± 0.26%. Further, in assay [2], affinity was put at a Ki of 1.8 µM and the inhibition mode entry was “competitive inhibition”.
